Type in all cases: cell-based
Data set [1] in a line: Modulatory activity at P-gp in human K562/DOX cells assessed as increase in nuclear concentration of pirarubicin by spectrofluorometric assay. The note with it: K562/Adr, read-out: I50.
For data set [2], the system named is K562. The data set is described as follows: Intrinsic cytotoxicity against doxorubicin-resistant human K562 cells at 3 uM after 72 hrs by MTT assay. The note with it: k562, 72 h. Put shortly:
(§1)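 K562 parental and P-gp-overexpressing K562/DOX cells, exponential phase (3 × 10⁵ cells/mL), seeded at 3000 cells/well. Test compounds alone at 0.1, 1.0 or 3.0 µM, without doxorubicin. Incubated 37 °C, 5% CO₂, 72 h. MTT added, further 3 h incubation, formazan crystals inspected microscopically.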

For data set [3], the system named is K562. The data set is described as follows: Intrinsic cytotoxicity against human K562 cells at 0.1 to 3 uM after 72 hrs by MTT assay. The note with it: k562, 72 h. Put shortly:
as §1

Data set [4] concerns the target ATP-dependent translocase ABCB1 (Homo sapiens, UniProt P08183). The data set is described as follows: Modulatory activity at P-gp in doxorubicin-resistant human K562 cells assessed as MDR-reversing activity by measuring doxorubicin-induced cell mortality after 72 hrs by MTT assay relative to untreated control. The note with it: k562, 72 h. Put shortly:
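K562/DOX (P-gp-overexpressing, doxorubicin-resistant) cells in exponential growth were seeded at 3000 cells/well. Doxorubicin was given alone or with modulator at 0.1, 1.0 or 3.0 µM, and incubated 72 h at 37 °C in 5% CO2. Viability was read by MTT with a further 3 h incubation. Reversal fold is the doxorubicin IC50 without modulator divided by the IC50 with modulator. Values are the mean of ≥3 determinations, each with quadruplicate cultures.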

ATP-dependent translocase ABCB1, sequence (P08183 whole entry): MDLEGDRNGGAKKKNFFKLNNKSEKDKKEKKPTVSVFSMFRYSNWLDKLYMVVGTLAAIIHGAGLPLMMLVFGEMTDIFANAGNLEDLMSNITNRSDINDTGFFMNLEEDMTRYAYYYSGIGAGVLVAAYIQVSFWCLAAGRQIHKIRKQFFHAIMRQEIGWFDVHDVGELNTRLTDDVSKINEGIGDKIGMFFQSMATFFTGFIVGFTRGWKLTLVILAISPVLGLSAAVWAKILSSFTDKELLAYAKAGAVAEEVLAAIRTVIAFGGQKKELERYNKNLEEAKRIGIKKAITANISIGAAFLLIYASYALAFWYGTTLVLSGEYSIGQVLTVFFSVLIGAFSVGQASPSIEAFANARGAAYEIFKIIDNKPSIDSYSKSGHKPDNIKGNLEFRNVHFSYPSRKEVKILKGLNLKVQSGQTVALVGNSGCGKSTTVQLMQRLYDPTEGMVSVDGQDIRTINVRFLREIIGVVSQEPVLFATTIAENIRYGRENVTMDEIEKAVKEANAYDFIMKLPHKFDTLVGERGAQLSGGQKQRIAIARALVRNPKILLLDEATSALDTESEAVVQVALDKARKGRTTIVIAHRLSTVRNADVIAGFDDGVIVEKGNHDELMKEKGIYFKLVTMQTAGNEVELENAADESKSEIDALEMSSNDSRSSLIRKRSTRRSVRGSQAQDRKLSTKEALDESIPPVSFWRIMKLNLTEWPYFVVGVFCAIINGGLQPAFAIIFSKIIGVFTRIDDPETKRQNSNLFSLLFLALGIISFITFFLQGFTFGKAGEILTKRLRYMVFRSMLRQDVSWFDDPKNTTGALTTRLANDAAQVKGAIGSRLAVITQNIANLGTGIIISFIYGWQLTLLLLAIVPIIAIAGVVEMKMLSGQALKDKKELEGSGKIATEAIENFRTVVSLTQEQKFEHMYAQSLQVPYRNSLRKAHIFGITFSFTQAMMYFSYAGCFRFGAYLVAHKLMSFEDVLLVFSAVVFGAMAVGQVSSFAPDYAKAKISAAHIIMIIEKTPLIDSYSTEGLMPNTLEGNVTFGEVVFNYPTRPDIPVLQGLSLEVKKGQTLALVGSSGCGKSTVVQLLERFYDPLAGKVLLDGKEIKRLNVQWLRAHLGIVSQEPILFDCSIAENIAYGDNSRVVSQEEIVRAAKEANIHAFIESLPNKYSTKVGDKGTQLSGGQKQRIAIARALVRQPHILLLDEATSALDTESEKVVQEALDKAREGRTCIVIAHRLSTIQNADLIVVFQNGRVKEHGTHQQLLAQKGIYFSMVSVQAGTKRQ

Take `C=C[C@@H]1CN2CC[C@H]1C[C@H]2[C@H](OCC(=O)OCCCCCN(C)CCCCCOC(=O)/C=C/c1cc(OC)c(OC)c(OC)c1)c1ccnc2ccc(OC)cc12`: the IC50 in data set [1] was determined as 3430 nM. As to `C=C[C@@H]1CN2CC[C@H]1C[C@H]2[C@H](OCC(=O)OCCCN(C)CCCOC(=O)/C=C/c1cc(OC)c(OC)c(OC)c1)c1ccnc2ccc(OC)cc12`, the IC50 in data set [1] stood at 5060 nM. On to `C=C[C@@H]1CN2CC[C@H]1C[C@H]2[C@@H](OCC(=O)OCCCN(C)CCCOC(=O)/C=C/c1cc(OC)c(OC)c(OC)c1)c1ccnc2ccc(OC)cc12`, for which, in data set [1], the IC50 amounted to 4790 nM.

`COc1ccc2nccc(C(=O)OCCCN(C)CCCOC(=O)/C=C/c3cc(OC)c(OC)c(OC)c3)c2c1`: the IC50 in data set [1] came out at 880 nM.

As to `COc1cc(/C=C/C(=O)OCCCN(C)CCCOC(=O)C2c3ccccc3-c3ccccc32)cc(OC)c1OC`, the IC50 in data set [1] turned out to be 500 nM. Take `COc1cc(C#CC(=O)OCCCN(C)CCCOC(=O)c2cc(OC)c(OC)c(OC)c2)cc(OC)c1OC`: the IC50 in data set [1] turned out to be 1000 nM.

For the compound `COc1cc(C#CC(=O)OCCCN(C)CCCOC(=O)c2c3ccccc3cc3ccccc23)cc(OC)c1OC`, the IC50 in data set [1] is 700 nM.

In the case of `C=C[C@@H]1CN2CC[C@H]1C[C@H]2[C@@H](OCC(=O)OCCCCCN(C)CCCCCOC(=O)/C=C/c1cc(OC)c(OC)c(OC)c1)c1ccnc2ccc(OC)cc12`, the IC50 in data set [1] was determined as 2650 nM.

For the compound `COc1ccc2nccc(C(=O)OCCCCCN(C)CCCCCOC(=O)/C=C/c3cc(OC)c(OC)c(OC)c3)c2c1`, the IC50 in data set [1] was found to be 750 nM. As for `COc1cc(C#CC(=O)OCCCCCN(C)CCCCCOC(=O)c2cc(OC)c(OC)c(OC)c2)cc(OC)c1OC`, the IC50 in data set [1] was found to be 290 nM. On to `COc1cc(C#CC(=O)OCCCCCN(C)CCCCCOC(=O)c2c3ccccc3cc3ccccc23)cc(OC)c1OC`, for which the IC50 in data set [1] stood at 340 nM. Take `COc1cc(/C=C/C(=O)OCCCN(C)CCCCCOC(=O)c2cc(OC)c(OC)c(OC)c2)cc(OC)c1OC`: the IC50 in data set [1] is 270 nM. Turning to `COc1cc(/C=C/C(=O)OCCCCCN(C)CCCOC(=O)c2cc(OC)c(OC)c(OC)c2)cc(OC)c1OC`, the IC50 in data set [1] worked out at 120 nM.

Consider `COc1cc(/C=C/C(=O)OCCCCN(C)CCCCOC(=O)c2cc(OC)c(OC)c(OC)c2)cc(OC)c1OC`, for which the IC50 in data set [1] is 1530 nM. `COc1cc(/C=C/C(=O)OCCCN(C)CCCCCOC(=O)c2c3ccccc3cc3ccccc23)cc(OC)c1OC`: the IC50 in data set [1] was determined as 40 nM. Moreover, the Activity entry in the data set on K562 [2] was “<= 20%”; in the data set on K562 [3] it was “Non-toxic”. As for `COc1cc(/C=C/C(=O)OCCCCCN(C)CCCOC(=O)c2c3ccccc3cc3ccccc23)cc(OC)c1OC`, the IC50 in data set [1] turned out to be 40 nM. Further, in data set [4], the mortality amounted to 100%. Further, the Activity result is “<= 20%” with K562 [2] and “Non-toxic” with K562 [3]. The corresponding values for `COc1cc(/C=C/C(=O)OCCCCN(C)CCCCOC(=O)c2c3ccccc3cc3ccccc23)cc(OC)c1OC` are 70 nM, 100%, “<= 20%” and “Non-toxic”. Turning to `COc1cc(C#CC(=O)OCCCN(C)CCCCCOC(=O)c2cc(OC)c(OC)c(OC)c2)cc(OC)c1OC`, the IC50 in data set [1] stood at 260 nM. Consider `COc1cc(C#CC(=O)OCCCCCN(C)CCCOC(=O)c2cc(OC)c(OC)c(OC)c2)cc(OC)c1OC`, for which the IC50 in data set [1] was determined as 310 nM. As to `COc1cc(C#CC(=O)OCCCCN(C)CCCCOC(=O)c2cc(OC)c(OC)c(OC)c2)cc(OC)c1OC`, in data set [1], the IC50 came to 1030 nM.

In the case of `COc1cc(C#CC(=O)OCCCN(C)CCCCCOC(=O)c2c3ccccc3cc3ccccc23)cc(OC)c1OC`, the IC50 in data set [1] was found to be 110 nM. Regarding `COc1cc(C#CC(=O)OCCCCCN(C)CCCOC(=O)c2c3ccccc3cc3ccccc23)cc(OC)c1OC`, in data set [1], the IC50 worked out at 100 nM.

For the compound `COc1cc(C#CC(=O)OCCCCN(C)CCCCOC(=O)c2c3ccccc3cc3ccccc23)cc(OC)c1OC`, the IC50 in data set [1] was 100 nM.

For the compound `COc1cc(/C=C/C(=O)OCCCCCN(C)CCCOC(=O)C2c3ccccc3-c3ccccc32)cc(OC)c1OC`, the IC50 in data set [1] came to 190 nM. As to `COc1cc(/C=C/C(=O)OCCCN(C)CCCCCOC(=O)C2c3ccccc3-c3ccccc32)cc(OC)c1OC`, in data set [1], the IC50 is 350 nM. As for `COc1cc(/C=C/C(=O)OCCCCN(C)CCCCOC(=O)C2c3ccccc3-c3ccccc32)cc(OC)c1OC`, the IC50 in data set [1] was found to be 110 nM.

The values above are taken from ChEMBL document CHEMBL3351386, “Multidrug resistance (MDR) reversers: High activity and efficacy in a series of asymmetrical N,N-bis(alkanol)amine aryl esters” (Eur J Med Chem, 2014).
